# In article PMC11500341 (Scientific Reports, 2024):
# pKd: −log10 of the molar value. No end group written: not given here.
# Tests used:
# Rac1 [1] = target: Rac1 (Homo sapiens, UniProt P63000); test: SPR binding of peptide to immobilized Rac1
# Rac1 [2] = test: Western blot, Rac1 expression; assay type: cell-based, human; details: for % change of protein expression: vs CT; for Rac1 expression (in words): 48 and 72 h
# Summary of the method: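 MCF-7 cells (DMEM, 10% FBS) were treated per group for 48 and 72 h. Lysate protein was measured by BCA, and 30 µg was run on 10% SDS-PAGE and transferred to PVDF. Blots were blocked in 5% milk/TBS-T for 2 h. Rabbit anti-Rac1 (1:250) and GAPDH (1:500) antibodies were applied overnight at 4 °C, then 2 h at room temperature. HRP secondary (1:4000) and ECL detection followed, with band densitometry.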
substance,measurement,setting,value
FGDWS [FGDWS],pKd,Rac1 [1],6.09
same,KA (association constant),"Rac1 [1]; SPR, Rac1 immobilized on CM5 (4000 RU), BIAevaluation 3.0",1.24e+06 M⁻¹
same,% change of protein expression,"Rac1 [2]; MCF-7, 48 h, P1 75 μm",1.08%
same,% change of protein expression,"Rac1 [2]; MCF-7, 48 h, P3 300 μm / Dox 0.2 μm / Dox + P3 0.2 μm + 300 μm",25.84%
same,% change of protein expression,"Rac1 [2]; MCF-7, 72 h, P1 75 μm",12.74%
same,% change of protein expression,"Rac1 [2]; MCF-7, 72 h, P3 300 μm / Dox 0.2 μm / Dox + P3 0.2 μm + 300 μm",31.23%
same,Rac1 expression (in words),Rac1 [2]; MCF-7,downregulated significantly with increase in concentration of peptide dose from P1 to P3
same,% change of protein expression,"Rac1 [2]; MDA-MB-231, 48 h, P1 75 μm",21.41%
same,% change of protein expression,"Rac1 [2]; MDA-MB-231, 48 h, P3 300 μm / Dox 0.2 μm / Dox + P3 0.2 μm + 300 μm",36.01%
same,% change of protein expression,"Rac1 [2]; MDA-MB-231, 72 h, P1 75 μm",15.03%
same,% change of protein expression,"Rac1 [2]; MDA-MB-231, 72 h, P3 300 μm / Dox 0.2 μm / Dox + P3 0.2 μm + 300 μm",48.31%
same,Rac1 expression (in words),Rac1 [2]; MDA-MB-231,downregulated significantly with increase in concentration of peptide dose from P1 to P3
